# Results taken from ChEMBL document CHEMBL1240506, “Identification and development of novel inhibitors of Toxoplasma gondii enoyl reductase” (J Med Chem, 2010).
# Calls of active or inactive are those of the source. No cut-off for these calls is given here.
# What was measured:
# Toxoplasma gondii [1] = experiment: Antiparasitic activity against Toxoplasma gondii infected in HFF after 24 hrs by [3H]uracil incorporation assay; type: functional
# Method in brief: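 Human foreskin fibroblasts were infected with T. gondii tachyzoites and given 1 h to invade before inhibitors were added. Cultures ran 3 days, then 3H-uracil was added for a further day. Parasite growth was read as uracil incorporation by liquid scintillation counting. MIC50 and MIC90 are the concentrations giving 50% and 90% growth inhibition. There were 6 replicate samples per group.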
# HFF [2] = experiment: Toxicity to HFF at highest concentration; type: cell-based; settings: human
# Method in brief: (§1)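 Host-cell toxicity was tested on non-confluent fibroblast monolayers by 3H-thymidine incorporation, alongside visual inspection of monolayer integrity. Testing ran simultaneously with the parasite inhibition assay, and the highest concentration tested was scored.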
# [3] = target: T1, Enoyl-acyl carrier reductase (Toxoplasma gondii, UniProt Q6UCJ9); experiment: Inhibition of Toxoplasma gondii enoyl reductase
# T1 sequence (Q6UCJ9 whole entry): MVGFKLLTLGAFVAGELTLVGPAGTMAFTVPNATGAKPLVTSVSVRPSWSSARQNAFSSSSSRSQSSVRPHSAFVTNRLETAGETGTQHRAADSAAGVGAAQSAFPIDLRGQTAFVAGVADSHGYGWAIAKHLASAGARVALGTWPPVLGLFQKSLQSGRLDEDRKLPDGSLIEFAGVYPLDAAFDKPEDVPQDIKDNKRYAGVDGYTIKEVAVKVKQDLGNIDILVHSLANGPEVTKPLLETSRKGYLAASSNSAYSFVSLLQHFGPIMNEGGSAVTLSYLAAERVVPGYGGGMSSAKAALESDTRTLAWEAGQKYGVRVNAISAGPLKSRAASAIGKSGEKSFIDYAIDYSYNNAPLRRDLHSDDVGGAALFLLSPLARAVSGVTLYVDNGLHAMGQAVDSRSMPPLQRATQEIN
# Method in brief: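 Recombinant TgENR (20 nM) was assayed in 100 mM Na/K phosphate pH 7.5, 150 mM NaCl and 100 μM NADH. Compounds were added in DMSO (2% final), and reactions were started at 25°C with 100 μM crotonyl-CoA. NADH consumption was followed at 340 nm.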
# HFF [4] = experiment: Toxicity to HFF; type: cell-based; settings: human; method in brief: as §1
# [5] = Metabolic stability in human liver microsome assessed as compound remaining after 60 mins; type: ADME; settings: liver microsomes, read-out: INH
# Method in brief: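 Compounds were incubated with pooled human liver microsomes for 60 minutes, and the percentage of parent compound remaining was measured.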
# Toxoplasma gondii [6] = experiment: Antiparasitic activity against Toxoplasma gondii RH infected in ip dosed CD1 mouse; type: functional, organism-based
# Method in brief: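 CD1 mice were infected intraperitoneally with 2000 RH (Type 1) parasites, a lethal inoculum. Inhibitors were given intraperitoneally at 10mg/kg. Read-outs were peritoneal parasite burden by microscopy at day 5 and survival up to day 5 post-infection. There were 6 mice per group.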
# CYP2C9 = CYP2C9 (Homo sapiens, UniProt P11712); experiment: Inhibition of CYP2C9 at 10 uM; type: ADME
# Chain of CYP2C9 (P11712 whole entry): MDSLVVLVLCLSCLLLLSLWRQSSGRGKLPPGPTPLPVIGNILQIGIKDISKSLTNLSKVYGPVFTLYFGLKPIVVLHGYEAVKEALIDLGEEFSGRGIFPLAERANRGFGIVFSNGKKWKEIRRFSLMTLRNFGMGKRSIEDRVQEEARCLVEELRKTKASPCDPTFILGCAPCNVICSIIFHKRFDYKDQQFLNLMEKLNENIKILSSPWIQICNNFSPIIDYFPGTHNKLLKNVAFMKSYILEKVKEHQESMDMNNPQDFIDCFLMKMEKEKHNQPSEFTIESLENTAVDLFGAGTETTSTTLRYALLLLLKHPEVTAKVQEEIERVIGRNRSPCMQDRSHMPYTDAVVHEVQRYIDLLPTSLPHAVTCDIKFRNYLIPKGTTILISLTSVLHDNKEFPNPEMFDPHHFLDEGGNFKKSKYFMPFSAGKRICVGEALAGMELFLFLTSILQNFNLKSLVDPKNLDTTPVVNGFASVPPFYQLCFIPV
# Method in brief: (§2)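 Inhibition was measured against recombinant CYP450 isozymes 2C9, 2D6 and 3A4, each with compound at 10μM, and reported as percent inhibition.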
# CYP2D6 = CYP2D6 (Homo sapiens, UniProt P10635); experiment: Inhibition of CYP2D6 at 10 uM; type: ADME; method in brief: as §2
# Chain of CYP2D6 (P10635 whole entry): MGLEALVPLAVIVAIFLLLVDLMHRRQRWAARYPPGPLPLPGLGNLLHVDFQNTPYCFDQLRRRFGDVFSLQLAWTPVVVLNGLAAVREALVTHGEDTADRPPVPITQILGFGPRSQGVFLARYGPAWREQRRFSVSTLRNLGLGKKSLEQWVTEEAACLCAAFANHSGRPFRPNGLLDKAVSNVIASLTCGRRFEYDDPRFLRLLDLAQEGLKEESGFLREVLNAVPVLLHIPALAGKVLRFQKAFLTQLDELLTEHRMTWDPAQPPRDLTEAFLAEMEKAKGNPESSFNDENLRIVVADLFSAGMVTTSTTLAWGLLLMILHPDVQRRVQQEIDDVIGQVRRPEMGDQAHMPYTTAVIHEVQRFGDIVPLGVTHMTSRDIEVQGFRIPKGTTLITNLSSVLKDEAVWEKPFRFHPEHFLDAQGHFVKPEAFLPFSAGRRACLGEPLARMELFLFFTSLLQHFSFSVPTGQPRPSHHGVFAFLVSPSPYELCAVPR
# CYP3A4 = CYP3A4 (Homo sapiens, UniProt P08684); experiment: Inhibition of CYP3A4 at 10 uM; type: ADME; method in brief: as §2
# Chain of CYP3A4 (P08684 whole entry): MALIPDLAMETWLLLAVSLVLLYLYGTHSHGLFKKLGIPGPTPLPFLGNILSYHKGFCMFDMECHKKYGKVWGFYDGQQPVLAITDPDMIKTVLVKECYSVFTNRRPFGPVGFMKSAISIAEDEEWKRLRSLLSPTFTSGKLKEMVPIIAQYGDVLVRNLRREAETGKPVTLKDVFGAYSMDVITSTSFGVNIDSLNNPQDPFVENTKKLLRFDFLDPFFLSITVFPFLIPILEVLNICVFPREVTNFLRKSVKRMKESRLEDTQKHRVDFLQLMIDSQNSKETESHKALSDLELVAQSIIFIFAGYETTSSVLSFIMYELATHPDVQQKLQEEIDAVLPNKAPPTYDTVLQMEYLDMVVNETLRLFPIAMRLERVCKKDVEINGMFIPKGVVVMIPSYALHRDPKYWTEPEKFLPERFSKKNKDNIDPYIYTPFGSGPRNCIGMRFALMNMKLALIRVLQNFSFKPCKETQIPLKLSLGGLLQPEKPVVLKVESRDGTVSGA
Structure (SMILES),MIC50 (Toxoplasma gondii [1]) [µM],MIC90 (Toxoplasma gondii [1]) [µM],Activity (HFF [2]),IC50 [3] [µM],Activity (HFF [4]) [µM],remaining at 1 h [5] [%],Activity (Toxoplasma gondii [6]),inhibition at 10 µM (CYP2C9) [%],inhibition at 10 µM (CYP2D6) [%],inhibition at 10 µM (CYP3A4) [%]
CC(=O)Nc1ccccc1Oc1ccc(Cl)cc1O,> 24,> 24,–,–,–,–,–,–,–,–
CCOC(=O)C(C)OC(=O)c1cc(Oc2ccc(C(F)(F)F)cc2Cl)ccc1[N+](=O)[O-] (configuration not stated) [LACTOFEN],16,23,Non-toxic,–,–,–,–,–,–,–
O=c1cc(OCc2ccccc2)ccn1Cc1ccc([N+](=O)[O-])cc1Cl,3,15,Non-toxic,> 20,–,–,–,–,–,–
O=[N+]([O-])c1ccccc1Oc1ccc(Cl)cc1O,14,23,Non-toxic,0.29,–,–,–,–,–,–
CCCc1ccc(Oc2cccc(B(O)O)c2)c(O)c1,5,6,Non-toxic,0.174,> 6,–,–,–,–,–
COc1ccc(NC(=O)/C=C/c2ccc(N)nc2)cc1,> 6,> 6,Non-toxic,–,> 6,–,–,–,–,–
CCCc1ccc(Oc2cccc(Cl)c2)c(O)c1,> 6,> 6,Non-toxic,–,> 6,–,–,–,–,–
CCCc1cc(O)c(Oc2ccc(C#N)cc2)c(O)c1,> 6,> 6,Non-toxic,–,3,–,–,–,–,–
O=c1[nH]c2ccccc2n1S(=O)(=O)c1ccc([N+](=O)[O-])cc1,> 24,> 24,–,–,–,–,–,–,–,–
Nc1ccc(Nc2ccccc2)c(N)c1,> 6,> 6,Non-toxic,–,< 1.5,–,–,–,–,–
CN(Cc1cc2ccccc2n1C)C(=O)/C=C/c1ccc(N)nc1,> 6,> 6,Non-toxic,–,> 6,–,–,–,–,–
COc1ccc(COc2ccn(Cc3ccccc3Cl)c(=O)c2)cc1,17,23,Non-toxic,> 20,–,–,–,–,–,–
Oc1ccc(Oc2ccc(O)cc2O)cc1,> 6,> 6,Non-toxic,–,6,–,–,–,–,–
CC(C)(C)C(=O)Oc1cc(Cl)ccc1Oc1ccc(Cl)cc1Cl,4,6,Non-toxic,3,> 6,–,–,–,–,–
CC(=O)Nc1ccc(/C=C/C(=O)N(C)Cc2cc3ccccc3n2C)cn1,> 6,> 6,Non-toxic,–,> 6,–,–,–,–,–
Nc1ccc(/C=C/C(=O)NCc2ccccc2N)cn1,> 6,> 6,Non-toxic,–,> 6,–,–,–,–,–
CCCc1ccc(Oc2cccc(CCO)c2)c(O)c1,> 6,> 6,Non-toxic,–,> 6,–,–,–,–,–
Nc1ccccc1CNC(=O)COc1ccc([N+](=O)[O-])cc1,> 24,> 24,–,–,–,–,–,–,–,–
NC(=O)c1ccc(Cn2ccc(OCc3ccccc3)cc2=O)c(Cl)c1,> 24,> 24,–,–,–,–,–,–,–,–
N#Cc1ccc(Cn2ccc(OCc3ccccc3)cc2=O)c(Cl)c1,18,23,Non-toxic,> 20,–,–,–,–,–,–
O=c1[nH]c2ccccc2n1Cc1ccc([N+](=O)[O-])cc1,20,> 24,–,–,–,–,–,–,–,–
Oc1cc(Cl)ccc1Oc1cnccn1,> 6,> 6,Non-toxic,–,> 6,–,–,–,–,–
O=C(O)c1ccc(Cn2ccc(OCc3ccccc3)cc2=O)c(Cl)c1,> 24,> 24,–,–,–,–,–,–,–,–
Nc1cc(Cl)ccc1Oc1ccccc1,6,> 6,Non-toxic,> 20,–,–,–,–,–,–
CCCc1ccc(Oc2cccc([N+](=O)[O-])c2)c(O)c1,> 6,> 6,Non-toxic,–,6,–,–,–,–,–
O=c1cc(OCCCn2c3ccccc3c3ccccc32)ccn1Cc1ccccc1Cl,2,14,Non-toxic,> 2,–,–,–,–,–,–
C/C=C/C=C/C(=O)Nc1ccc(Oc2ccc(Cl)cc2Cl)c(O)c1,14,22,Non-toxic,2,–,–,–,–,–,–

Structure (SMILES),MIC50 (Toxoplasma gondii [1]) [µM],MIC90 (Toxoplasma gondii [1]) [µM],Activity (HFF [2]),IC50 [3] [µM],Activity (HFF [4]) [µM],remaining at 1 h [5] [%],Activity (Toxoplasma gondii [6]),inhibition at 10 µM (CYP2C9) [%],inhibition at 10 µM (CYP2D6) [%],inhibition at 10 µM (CYP3A4) [%]
CCCc1cc(O)c(Oc2ccc(C(N)=O)cc2)c(O)c1,20,> 24,Non-toxic,0.28,–,–,–,–,–,–
Oc1cc(Cl)ccc1Oc1ccccc1,5,> 6,Non-toxic,–,> 6,–,–,–,–,–
O=[N+]([O-])c1ccc(Oc2ccc(Cl)cc2O)cc1,17,23,Non-toxic,0.045,–,–,–,–,–,–
O=c1cc(OCc2ccccc2)ccn1Cc1ccccc1Cl,7,15,Non-toxic,> 20,–,–,–,–,–,–
CC(=O)Nc1ccc(Oc2ccc(Cl)cc2O)cn1,> 24,> 24,–,–,–,–,–,–,–,–
CC(C)(C)C(=O)Nc1cc(Cl)ccc1Oc1ccccc1,> 6,> 6,Non-toxic,–,> 6,–,–,–,–,–
Oc1ccc(Oc2ccccc2)c(O)c1,> 6,> 6,Non-toxic,–,6,–,–,–,–,–
Oc1cc(Cl)ccc1Oc1ccc(Cl)cc1Cl [TRICLOSAN],5,> 6,–,–,> 6,–,–,–,–,–
CCCc1cc(O)c(Oc2ccc(-c3nn[nH]n3)cc2)c(O)c1,> 24,> 24,Non-toxic,–,–,–,–,–,–,–
CC(=O)Nc1ccc(Oc2ccc(Cl)cc2O)cc1,> 24,> 24,–,–,–,–,–,–,–,–
CCCc1cc(O)c(Oc2ccc(C#N)cc2Cl)c(OC)c1,> 6,> 6,Non-toxic,–,> 6,–,–,–,–,–
Oc1ccc(Oc2ccc(Cl)cc2O)cc1,> 6,> 6,Non-toxic,–,> 6,–,–,–,–,–
O=c1[nH]c2ccccc2n1-c1ccc([N+](=O)[O-])c(Cl)c1,> 24,> 24,–,–,–,–,–,–,–,–
C/C=C/C=C/C(=O)Nc1ccc(Oc2ccc(Cl)cc2O)cc1,6,> 6,–,> 2,6,–,–,–,–,–
CCCc1cc(O)c(Oc2ccc(C(=O)O)cc2Cl)c(O)c1,> 24,> 24,Non-toxic,–,–,–,–,–,–,–
Oc1cc(Cl)ccc1Oc1ccc(-c2ccccc2)cc1,6,20,Non-toxic,–,–,–,–,–,–,–
Oc1cc(Cl)ccc1Oc1cccnc1,> 6,> 6,Non-toxic,2.8,> 6,–,–,–,–,–
O=C(c1ccc([N+](=O)[O-])cc1)n1c(=O)[nH]c2ccccc21,> 24,> 24,–,–,–,–,–,–,–,–
COc1ccc(NC(=O)COc2ccc([N+](=O)[O-])cc2)cc1,23,> 24,–,–,–,–,–,–,–,–
Nc1ncccc1C(=O)Nc1cc(Cl)ccc1Oc1ccccc1,17,24,Non-toxic,> 20,–,–,–,–,–,–
CCCc1ccc(Oc2ccc([N+](=O)[O-])cc2)c(O)c1,6,> 6,Non-toxic,< 0.02,> 6,–,–,–,–,–
CCCc1ccc(Oc2ccc(N)cc2)c(O)c1,6,> 6,Non-toxic,< 0.02,3,–,–,–,–,–
CCCc1ccc(Oc2ccc([N+](=O)[O-])cc2Cl)c(O)c1,4,6,Non-toxic,< 0.02,1.5,–,–,–,–,–
CCCc1cc(O)c(Oc2ccc(C#N)cc2Cl)c(O)c1,15,22,Non-toxic,< 0.02,–,–,–,–,–,–
O=[N+]([O-])c1ccc(Oc2ccc(Cl)cc2O)c(Cl)c1,4,6,Non-toxic,–,4,51.2,Active,> 85,< 22,< 22
CCCc1ccc(Oc2ccc([N+](=O)[O-])cc2[N+](=O)[O-])c(O)c1,2,6,Non-toxic,< 0.02,< 1.5,–,–,–,–,–
